# This is a sample that favours compounds with a hit; in the whole collection about 5.8% have one here.
# Pf Dd2 inh – P. falciparum Dd2 growth inhibition; AID 1159554; hit rate 2.3% among 94,000; SYBR Green, 72 h; active compounds read low; activity change, % at 10 µM; in the data active = activity change below about -80%; inconclusive = no clear call, values can overlap the other calls
# GASC1 inh – KDM4C (human) demethylase inhibition. inhibition, % at 12.5 µM. GST-KDM4C 2-372, H3K9me3 peptide, LANCE TR-FRET. hit rate 0.15% among 96,000;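 active = mean replicate inhibition above about 25%, with at least 55% of replicates also reaching it, limit read from the data, passing the limit was not always enough; inconclusive = only one of those two conditions met; inactive = neither condition met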
# Target sequence (Q9H3R0 2-372 limits assumed): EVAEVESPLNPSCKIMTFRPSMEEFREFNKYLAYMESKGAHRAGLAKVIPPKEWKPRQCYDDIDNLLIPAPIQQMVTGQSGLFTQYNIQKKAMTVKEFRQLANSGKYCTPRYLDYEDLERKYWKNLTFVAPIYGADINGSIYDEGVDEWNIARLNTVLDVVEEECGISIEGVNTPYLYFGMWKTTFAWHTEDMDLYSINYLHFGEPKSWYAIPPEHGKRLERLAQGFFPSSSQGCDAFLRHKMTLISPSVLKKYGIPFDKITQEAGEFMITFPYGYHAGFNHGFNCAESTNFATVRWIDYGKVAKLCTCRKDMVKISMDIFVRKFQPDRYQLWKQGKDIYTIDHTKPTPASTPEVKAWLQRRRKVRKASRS
#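 Material: GST-tagged GASC-1 (JMJD2C) catalytic fragment, aa 2-372. Input: enzyme final amount 10 nM. Medium: HEPES buffer, pH 7.5, plus ascorbate. Reagent: H3K9me3 peptide substrate, Fe(II), 2-oxoglutarate. Doses: single dose. Times: reaction 30 min RT, detection step 1 h RT. Measured by: LANCE TR-FRET. Evaluation: Fall in 671/618 emission ratio as inhibition.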
# T cruzi growth-1 – T. cruzi proliferation inhibition; T. cruzi beta-gal in NIH3T3, GalScreen luminescence, 90 h; inhibition, % at 8.34 µM; hit rate 5.9% among 77,000; AID 624255;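 active = mean inhibition above about 93%, with at least 55% of replicates each passing it, limit read from the data, passing the limit was not always enough; inconclusive = only one of those two conditions holds; inactive = neither condition holds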
# IDH1 R132H inh – inhibitors of human IDH1 R132H. O75874. AID 624101. inhibition, % at 10 µM. IDH1 R132H reductase, diaphorase/resazurin fluorescence, 60 min. hit rate 0.18% among 70,000; in the data active = inhibition above about 34%; inconclusive = no clear call, values can overlap the other calls; inactive = below about 11%
# T cruzi growth-2 – blocks T. cruzi growth in NIH3T3 host cells; shares compounds with T cruzi growth-1; T. cruzi beta-gal in NIH3T3, GalScreen luminescence, 90 h; inhibition, % at 8.35 µM; hit rate 72% among 5,600; AID 651739;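 active = mean replicate inhibition above about 95% and at least 55% of replicates individually reaching it, limit read from the data; inconclusive = only one of the two criteria is met; inactive = neither criterion is met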
# T cruzi growth-3 – Trypanosoma cruzi proliferation inhibition. shares compounds with T cruzi growth-1. T. cruzi beta-gal in NIH3T3, GalScreen luminescence, 90 h. inhibition, % at 2.09 µM. hit rate 21% among 5,600;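 active = mean inhibition above about 95%, with at least 55% of replicates also reaching it, limit read from the data; inconclusive = meets just one of the two conditions; inactive = meets neither condition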
# NIH3T3 tox – NIH/3T3 (mouse) viability loss; shares compounds with T cruzi growth-1; NIH/3T3 viability, CellTiter-Glo ATP luminescence, 90 h; cytotoxicity (signal decrease), % at 8.35 µM; hit rate 14% among 5,600;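 active = mean signal decrease across replicates above about 35% based on untreated-well scatter, with enough replicates individually passing, limit read from the data; inconclusive = no rule stated though some were filed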
# NIH3T3 tox 2 – cytotoxicity in mouse NIH/3T3 fibroblasts; inhibition, % at 24.9 µM; hit rate 56% among 5,600; AID 651744; shares compounds with T cruzi growth-1; NIH/3T3 viability, CellTiter-Glo ATP luminescence, 90 h;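 active = mean loss of cell viability signal at or above a set limit, and enough replicates individually reaching it; inconclusive = meets only the mean limit or only the replicate share; inactive = meets neither condition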
# Hits are given with their value; i = inactive; ? = inconclusive; nt = no result given; ! = a repeat was not active.
SMILES,Pf Dd2 inh,GASC1 inh,T cruzi growth-1,IDH1 R132H inh,T cruzi growth-2,T cruzi growth-3,NIH3T3 tox,NIH3T3 tox 2
CN1C(=O)c2cc(NS(=O)(=O)c3ccc(F)cc3)ccc2OC[C@H]2O[C@H](CC(=O)O)CC[C@H]21,i,i,97,nt,?,i,i,i
C[C@H](CO)N1C[C@H](C)[C@H](CN(C)C(=O)Cc2ccncc2)Oc2cc(C#CC3CCCC3)ccc2S1(=O)=O,i,i,116,nt,109,i,i,33
CCn1c(SCC(=O)Nc2ccccc2F)nnc1-c1ccccc1F,nt,nt,nt,i,nt,nt,nt,nt
O=C(CCCC(=O)Nc1ccc2ccccc2c1)Nc1ccc2ccccc2c1,nt,nt,nt,i,nt,nt,nt,nt
CC(C)C#Cc1ccc([C@@H]2[C@@H](CO)N3CCCCN(C(=O)Nc4ccccc4)C[C@H]23)cc1,i,i,99.4,nt,99.6,i,38.6,104.7
COC(=O)c1cccc(NC(=O)CN(c2ccc(F)cc2)S(C)(=O)=O)c1C,nt,nt,nt,i,nt,nt,nt,nt
Cc1ccc(S(=O)(=O)Nc2ccc3c(c2)C(=O)N([C@H](C)CO)C[C@H](C)[C@H](CN(C)C(=O)Nc2cccc4ccccc24)OCCCC[C@H](C)O3)cc1,i,i,i,nt,nt,nt,nt,nt
O=C(CSc1nnc(-c2ccc(Cl)cc2)n1-c1ccc(F)cc1)N1CCOCC1,nt,nt,nt,i,nt,nt,nt,nt
C[C@H](CO)N1C[C@H](C)[C@@H](CN(C)C(=O)C2CCCCC2)OCCCC[C@H](C)Oc2ccc(NC(=O)Nc3ccc4c(c3)OCO4)cc2C1=O,i,i,111,i,i,i,i,i
CC(C)C#Cc1ccc2c(c1)O[C@@H](CN(C)C(=O)c1cccnc1)[C@H](C)CN([C@@H](C)CO)S2(=O)=O,i,52,103,81,i,i,i,39
CN1C(=O)c2cc(NC(=O)c3ccc(F)cc3)ccc2OC[C@H]2O[C@@H](CC(=O)NCC3CCCCC3)CC[C@H]21,i,i,101,nt,113,i,39,61
O=C(CSc1nnc(NC(=O)c2ccc(Cl)c(Cl)c2)s1)Nc1ccc(F)c(F)c1F,nt,nt,nt,i,nt,nt,nt,nt
CCCNC(=O)N(C)C[C@H]1Oc2cc(C#Cc3cccc(F)c3)ccc2S(=O)(=O)N([C@@H](C)CO)C[C@H]1C,i,?,114.5,i,102.2,105.5,i,50.8
C[C@H]1CN([C@@H](C)CO)S(=O)(=O)c2ccc(C#CC(C)(C)O)cc2O[C@@H]1CN(C)Cc1ccc(-c2ccccc2)cc1,i,i,118.3,nt,98.4,112.3,119.8,103.7
O=C(NCC[C@H]1CC[C@@H](NC(=O)c2cccnc2)[C@@H](CO)O1)Nc1ccc(F)cc1,i,i,i,i,nt,nt,nt,nt
CCn1c(SCC(=O)Nc2cccc(SC)c2)nnc1-c1ccccc1Cl,nt,nt,nt,i,nt,nt,nt,nt
CN1c2ccc(C#Cc3cccnc3)cc2[C@@H]2[C@@H](CCN2C(=O)C2CCCC2)[C@H]1CO,i,i,nt,nt,nt,nt,nt,nt
CCOC(=O)c1sc2ncn(CC(=O)Nc3cccc(Br)c3)c(=O)c2c1C,nt,nt,nt,i,nt,nt,nt,nt
CCCC#Cc1ccc([C@@H]2[C@@H](C#N)N(C(=O)C3CCCCC3)[C@@H]2CO)cc1,i,i,103.4,nt,99.6,i,i,i
C[C@H]1CCCCO[C@@H](CN(C)C(=O)Nc2cccc3ccccc23)[C@@H](C)CN([C@@H](C)CO)C(=O)c2cc(NC(=O)Cc3ccccc3)ccc2O1,-91.8,i,102.0,i,115.0,i,i,i
COc1ccc(NC(=O)N2CC(=O)N3[C@H](C2)[C@H](c2ccc(C#CCC4CCCC4)cc2)[C@@H]3CO)cc1,i,i,nt,nt,nt,nt,nt,nt
COc1ccc(S(=O)(=O)N(C)C[C@@H]2Oc3cc(C#CC4CCCCC4)ccc3S(=O)(=O)N([C@@H](C)CO)C[C@@H]2C)cc1,-84!,i,111!,i,i,i,i,59
C[C@@H]1CCCCO[C@@H](CN(C)C(=O)Cc2ccccc2)[C@H](C)CN([C@H](C)CO)C(=O)c2cc(NC(=O)NC3CCCCC3)ccc2O1,i,i,99.6,i,107.6,i,i,25.8
CN(C)CC(=O)N1[C@H](CO)[C@@H](c2ccc(C#CC3CCCCC3)cc2)[C@@H]1C#N,i,i,99.0,nt,102.3,i,i,106.5
C[C@@H]1CCCCO[C@H](CN(C)S(C)(=O)=O)[C@H](C)CN([C@@H](C)CO)C(=O)c2cc(N(C)C)ccc2O1,i,i,108,i,i,i,i,i
SMILES,Pf Dd2 inh,GASC1 inh,T cruzi growth-1,IDH1 R132H inh,T cruzi growth-2,T cruzi growth-3,NIH3T3 tox,NIH3T3 tox 2
Cc1cc(C)cc(OCC(=O)Nc2cc(-c3nc4ccccc4s3)ccc2C)c1,nt,nt,nt,i,nt,nt,nt,nt
C[C@H](CO)N1C[C@H](C)[C@@H](CN(C)Cc2ccccc2)Oc2c(NC(=O)c3ccncc3)cccc2C1=O,i,i,i,nt,nt,nt,nt,nt
C[C@H](CO)N1C[C@H](C)[C@H](CN(C)Cc2ccc(Cl)c(Cl)c2)Oc2ccc(NC(=O)CCCCCC(=O)Nc3ccccc3N)cc2C1=O,i,i,97,nt,103,102,i,32
Cc1c(C(=O)C2C(=O)C(=O)N(CCN3CCOCC3)C2c2ccccn2)cnn1-c1ccccc1 (stereo not given),nt,nt,nt,i,nt,nt,nt,nt
C[C@H]1CN([C@@H](C)CO)C(=O)Cc2cc(NC(=O)C3CCCCC3)ccc2O[C@@H]1CN(C)CC1CC1,i,i,i,i,nt,nt,nt,nt
O=C(C1CCCCC1)N1CC(=O)N2[C@H](C1)[C@@H](c1ccc(C#CCc3ccccc3)cc1)[C@@H]2CO,i,i,nt,nt,nt,nt,nt,nt
Cc1ccc(S(=O)(=O)N(C)C[C@@H]2Oc3cc(-c4cccc(F)c4)ccc3S(=O)(=O)N([C@H](C)CO)C[C@@H]2C)cc1,i,i,127.1,nt,105.0,?,?,42.6
CC(C)C#Cc1ccc2c(c1)O[C@@H](CN(C)Cc1cccnc1)[C@H](C)CN([C@H](C)CO)S2(=O)=O,i,i,100,nt,99,i,40,106
COc1ccc(NC(=O)Nc2ccc3c(c2)C(=O)N([C@@H](C)CO)C[C@H](C)[C@H](CN(C)C(=O)Nc2ccc(OC)cc2)OCCCC[C@@H](C)O3)cc1,i,i,nt,i,nt,nt,nt,nt
C[C@H](CO)N1C[C@H](C)[C@H](CN(C)C(=O)CC2CC2)Oc2cc(C#CCN(C)C)ccc2S1(=O)=O,i,i,i,i,nt,nt,nt,nt
COC(=O)c1ccccc1NC(=O)COc1ccc2ccccc2c1Br,nt,nt,nt,i,nt,nt,nt,nt
C[C@@H]1CCCCO[C@H](CN(C)C(=O)Nc2ccc(C(F)(F)F)cc2)[C@@H](C)CN([C@@H](C)CO)C(=O)c2cc(NC(=O)Nc3ccc(C(F)(F)F)cc3)ccc2O1,-88.0,i,112.3,i,107.5,115.5,i,?
COc1ccccc1S(=O)(=O)N(C)C[C@H]1Oc2cc(C#CCC3CCCC3)ccc2S(=O)(=O)N([C@H](C)CO)C[C@H]1C,i,26,127,nt,i,110,i,i
CCCNC(=O)N(C)C[C@H]1Oc2cc(C#Cc3cccc(F)c3)ccc2S(=O)(=O)N([C@H](C)CO)C[C@@H]1C,i,i,113.7,i,i,i,i,59.9
COc1ccc([N+](=O)[O-])cc1NC(=O)CN(c1ccccc1F)S(C)(=O)=O,nt,nt,nt,i,nt,nt,nt,nt
C[C@H]1CN([C@@H](C)CO)C(=O)c2c(c3ccccc3n2C)-c2ccccc2CO[C@H]1CN(C)Cc1cccc(C(=O)O)c1,i,i,i,nt,nt,nt,nt,nt

# Screening results: PubChem, Broad Institute
